ChEMBL document CHEMBL3774372, “Design, physico-chemical properties and biological evaluation of some new N-[(phenoxy)alkyl]- and N-{2-[2-(phenoxy)ethoxy]ethyl}aminoalkanols as anticonvulsant agents” (Bioorg Med Chem, 2016)

What was measured:
Rattus norvegicus [1] = assay: Neurotoxicity in rat at 30 mg/kg, po after 2 hrs by rotarod test; format: toxicity, organism-based; details: in vivo
Rattus norvegicus [2] = assay: Neurotoxicity in rat at 30 mg/kg, po after 1 hr by rotarod test; format: toxicity, organism-based; details: in vivo
Mus musculus [3] = assay: Neurotoxicity in mouse at 30 mg/kg, ip after 2 hrs by rotarod test; format: toxicity, organism-based; details: in vivo
Mus musculus [4] = assay: Neurotoxicity in mouse at 30 mg/kg, ip after 4 hrs by rotarod test; format: toxicity, organism-based; details: in vivo
Summary of the method: (§1)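 Mice were dosed ip with compound suspended in 0.5% methylcellulose. Rotarod: a 1 in. knurled rod turning at 6 rpm. Neurotoxicity was scored as failure to stay on the rod for at least 1 min in each of three trials. Results are given as the number of animals affected out of the number tested.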

Rattus norvegicus [5] = assay: Neurotoxicity in rat at 30 mg/kg, po after 0.5 hrs by rotarod test; format: toxicity, organism-based; details: in vivo
Rattus norvegicus [6] = assay: Neurotoxicity in rat at 30 mg/kg, ip after 0.5 hrs by rotarod test; format: toxicity, organism-based; details: in vivo
Mus musculus [7] = assay: Neurotoxicity in mouse at 300 mg/kg, ip after 0.5 hrs by rotarod test; format: toxicity, organism-based; details: in vivo; summary of the method: as §1
Rattus norvegicus [8] = assay: Neurotoxicity in rat at 30 mg/kg, po after […] by rotarod test; format: toxicity, organism-based; details: in vivo
Rattus norvegicus [9] = assay: Neurotoxicity in rat at 30 mg/kg, ip after 4 hrs by rotarod test; format: toxicity, organism-based; details: in vivo
Rattus norvegicus [10] = assay: Neurotoxicity in rat at 30 mg/kg, ip after 2 hrs by rotarod test; format: toxicity, organism-based; details: in vivo
Mus musculus [11] = assay: Neurotoxicity in mouse at 100 mg/kg, ip after 0.5 hrs by rotarod test; format: toxicity, organism-based; details: in vivo; summary of the method: as §1
Rattus norvegicus [12] = assay: Neurotoxicity in rat at 30 mg/kg, ip after […] by rotarod test; format: toxicity, organism-based; details: in vivo
Rattus norvegicus [13] = assay: Neurotoxicity in rat at 30 mg/kg, po after 4 hrs by rotarod test; format: toxicity, organism-based; details: in vivo
Mus musculus [14] = assay: Neurotoxicity in mouse at 30 mg/kg, ip after 0.5 hrs by rotarod test; format: toxicity, organism-based; details: in vivo; summary of the method: as §1
Rattus norvegicus [15] = assay: Neurotoxicity in rat at 30 mg/kg, ip after 1 hr by rotarod test; format: toxicity, organism-based; details: in vivo
[16] = Displacement of [35S]dATPalpha S from rat cerebral cortex P2Y receptor; format: tissue-based
Summary of the method: (§2)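 Radioligand binding on rat cerebral cortex preparations: [35S]TBPS (GABA-gated Cl⁻ channel), [125I]apamin (SKCa), [3H]batrachotoxinin (Na⁺ site 2), [35S]dATPαS (P2Y), [3H]TCP (PCP), [3H]flunitrazepam (central BZD).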

[17] = target: 5-hydroxytryptamine receptor 2B (Homo sapiens, UniProt P41595); assay: Displacement of [125I](+/-)DOI from human recombinant 5-HT2B receptor expressed in CHO cells; format: cell-based
Sequence of 5-hydroxytryptamine receptor 2B (P41595 whole entry): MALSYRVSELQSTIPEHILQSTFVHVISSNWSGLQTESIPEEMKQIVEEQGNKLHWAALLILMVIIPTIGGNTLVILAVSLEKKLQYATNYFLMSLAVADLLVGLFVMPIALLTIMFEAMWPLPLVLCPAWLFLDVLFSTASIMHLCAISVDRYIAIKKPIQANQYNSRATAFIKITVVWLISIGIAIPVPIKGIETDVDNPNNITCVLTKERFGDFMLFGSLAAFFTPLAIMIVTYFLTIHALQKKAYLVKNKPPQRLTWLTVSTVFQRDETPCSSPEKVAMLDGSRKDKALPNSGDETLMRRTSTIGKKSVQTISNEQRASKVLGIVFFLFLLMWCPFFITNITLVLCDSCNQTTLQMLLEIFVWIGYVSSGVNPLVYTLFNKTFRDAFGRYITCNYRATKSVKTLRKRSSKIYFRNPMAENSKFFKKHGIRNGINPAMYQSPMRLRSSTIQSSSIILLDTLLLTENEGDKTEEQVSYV

[18] = Displacement of [3H]TCP from rat cerebral cortex PCP receptor; format: tissue-based; summary of the method: as §2

Cc1cccc(C)c1OCCOCCN[C@@H](C)CO.Cl
Activity (Rattus norvegicus [1]): Non-toxic | Activity (Rattus norvegicus [2]): Non-toxic | Activity (Mus musculus [3]): Non-toxic | Activity (Mus musculus [4]): Non-toxic | Activity (Rattus norvegicus [5]): Non-toxic | Activity (Rattus norvegicus [6]): Non-toxic | Activity (Mus musculus [7]): Toxic | Activity (Rattus norvegicus [8]): Non-toxic | Activity (Rattus norvegicus [9]): Non-toxic | Activity (Rattus norvegicus [10]): Non-toxic | Activity (Mus musculus [11]): Non-toxic | Activity (Rattus norvegicus [12]): Non-toxic | Activity (Rattus norvegicus [13]): Non-toxic | Activity (Mus musculus [14]): Non-toxic | Activity (Rattus norvegicus [15]): Non-toxic

Nc1ncnc2c1ncn2[C@@H]1O[C@H](COP(O)(=S)OP(=O)(O)OP(=O)(O)O)[C@@H](O)[C@H]1O (stereo partly drawn)
IC50 [16]: 29 nM

COc1cc(CC(C)N)c(OC)cc1I (racemic)
IC50 [17]: 2.5 nM

C[C@]12N[C@H](Cc3ccccc31)c1ccccc12 [DIZOCILPINE]
IC50 [18]: 4.6 nM
